Source: ChEMBL document CHEMBL1145784, “Three dimensional pharmacophore modeling of human CYP17 inhibitors. Potential agents for prostate cancer therapy” (J Med Chem, 2003)

Columns and labels:
[1] = target: T1, Steroid 17-alpha-hydroxylase/17,20 lyase (Homo sapiens, UniProt P05093); experiment: In vitro cytochrome P450 17A1 inhibition was assayed using the rapid acetic acid releasing assay (AARA), utilizing intact P450c17-expressing Escherichia coli or P450c17-LNCaP cells as the enzyme source.
T1 sequence (P05093 whole entry): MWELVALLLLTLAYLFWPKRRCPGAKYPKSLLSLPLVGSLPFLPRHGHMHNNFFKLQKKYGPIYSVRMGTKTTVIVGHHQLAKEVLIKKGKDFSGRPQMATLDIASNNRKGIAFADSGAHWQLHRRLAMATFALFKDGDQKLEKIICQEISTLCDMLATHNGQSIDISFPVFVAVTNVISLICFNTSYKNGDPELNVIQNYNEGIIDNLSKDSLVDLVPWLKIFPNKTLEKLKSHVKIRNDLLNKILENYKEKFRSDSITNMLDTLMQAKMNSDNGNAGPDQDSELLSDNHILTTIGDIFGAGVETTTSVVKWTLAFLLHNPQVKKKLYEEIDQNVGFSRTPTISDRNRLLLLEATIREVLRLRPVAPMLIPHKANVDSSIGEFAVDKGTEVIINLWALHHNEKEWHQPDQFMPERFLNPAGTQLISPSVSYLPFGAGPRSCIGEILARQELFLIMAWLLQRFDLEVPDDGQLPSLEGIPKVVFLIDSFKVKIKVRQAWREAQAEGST
Outline: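 Enzyme source was intact E. coli expressing P450c17 or P450c17-LNCaP cells. Substrate was [21-3H]-17α-hydroxypregnenolone, and CYP17 activity was read as tritiated acetic acid released by C-21 side-chain cleavage. Each compound was tested at five or more concentrations, in triplicate. IC50 was taken directly from plots of % inhibition versus concentration and reported as the mean of triplicate experiments.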

[2] = target: T1, Steroid 17-alpha-hydroxylase/17,20 lyase; experiment: In vitro Cytochrome P450 17A1 inhibition in rapid acetic acid releasing assay (AARA) using intact P450c17-expressing Escherichia coli or P450c17-LNCaP cells as the enzyme source at 1 mM
Outline: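 Acetic acid releasing assay using intact P450c17-expressing E. coli or P450c17-LNCaP cells with [21-3H]-17α-hydroxypregnenolone as substrate. Activity was read as tritiated acetic acid formed from C-21 side-chain cleavage. Percent inhibition was recorded at a single inhibitor concentration of 1 mM.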

[3] = target: T1, Steroid 17-alpha-hydroxylase/17,20 lyase

Compound: C/C(=N/O)C1=CC=C2[C@@H]3CCC4=CC(=O)CC[C@]4(C)[C@H]3CC[C@]12C
- IC50 [1]: 1700 nM

Compound: C/C(=N/O)[C@@]1(O)CC[C@H]2[C@@H]3CC=C4C[C@@H](O)CC[C@]4(C)[C@H]3CC[C@@]21C
- IC50 [1]: 12000 nM

Compound: C[C@]12CC[C@@H](O)CC1=CC[C@@H]1[C@@H]2CC[C@]2(C)C(=C/C=N/O)CC[C@@H]12
- IC50 [1]: 320 nM

Compound: C[C@]12CC[C@H](O)CC1=CCC1C2CC[C@@]2(C)C1CC[C@H]2c1ccncn1 (some centres undefined)
- IC50 [1]: 225 nM

Compound: C[C@]12CCC3C(CC=C4C[C@@H](O)CC[C@@]43C)C1C/C(=N\O)C2 (some centres undefined)
- IC50 [1]: 628 nM

Compound: C[C@]12CC[C@H](O)CC1=CCC1C2CC[C@]2(C)C(n3nccn3)=CCC12 (some centres undefined)
- IC50 [1]: 3700 nM

Compound: C[C@]12CCC(=O)C=C1CCC1C2CC[C@]2(C)C(n3cncn3)=CCC12 (some centres undefined)
- IC50 [1]: 1200 nM

Compound: C[C@]12CC[C@H](O)CC1=CCC1C2CC[C@]2(C)C(n3cnnn3)=CCC12 (some centres undefined)
- IC50 [1]: 2600 nM

Compound: C[C@]12CCC(=O)C=C1CCC1C2CC[C@]2(C)C(n3ccnc3)=CCC12 (some centres undefined)
- IC50 [1]: 150 nM

Compound: C[C@]12CC[C@H](O)CC1=CCC1C2CC[C@]2(C)C(n3cncn3)=CCC12 (some centres undefined)
- IC50 [1]: 800 nM

Compound: CC(=O)O[C@H]1CCC2C3C=CC4=CC(=O)C=C[C@]4(C)C3CC[C@@]21C (some centres undefined)
- IC50 [1]: 660 nM

Compound: C=C1C[C@@]2(C)C(=CC1=O)CCC1C2CC[C@@]2(C)C1CC[C@]2(C)OC(C)=O (some centres undefined)
- IC50 [1]: 562 nM

Compound: C[C@]12CC[C@H](O)CC1=CCC1C2CC[C@]2(C)C(c3cncnc3)=CCC12 (some centres undefined)
- IC50 [1]: 500 nM

Compound: C[C@]12CCC3C(CC=C4C[C@@H](O)CC[C@@]43C)C1CCC2C/C=N/O (some centres undefined)
- IC50 [1]: 450 nM

Compound: C[C@]12CCC(=O)C=C1CCC1C2CC[C@]2(C)C(n3cnc4ccccc43)=CCC12 (some centres undefined)
- IC50 [1]: 915 nM

Compound: CS(=O)(=O)Nc1cc(Cc2cc(NS(C)(=O)=O)cc(C(F)(F)F)c2)cc(C(F)(F)F)c1
- inhibition at 1000 µM [2]: ~25%

Compound: C[C@]12CCC(=O)C=C1CCC1C2CC[C@]2(C)C(n3ccnn3)=CCC12 (some centres undefined)
- IC50 [1]: 387 nM

Compound: C[C@]12CC[C@H](O)CC1=CCC1C2CC[C@]2(C)C(=N/N)/C(=N/O)CC12 (some centres undefined)
- IC50 [1]: 5900 nM

Compound: C[C@]12CC[C@H](O)CC1=CCC1C2CC[C@]2(C)C(n3ccnn3)=CCC12 (some centres undefined)
- IC50 [1]: 377 nM

Compound: C[C@]12CCC(=O)C=C1CCC1C2CC[C@]2(C)C(c3ccno3)=CCC12 (some centres undefined)
- IC50 [1]: 1000 nM

Compound: CC(CCC(=O)OC1CC2CC=CC1C2)[C@H]1CCC2C3CC=C4C[C@@H](O)CC[C@]4(C)C3CCC21 (some centres undefined)
- IC50 [1]: 617 nM

Compound: C[C@]12CC[C@H](O)CC1=CCC1C2CC[C@]2(C)C(n3ncnn3)=CCC12 (some centres undefined)
- IC50 [1]: 1400 nM

Compound: C[C@]12CC[C@H](O)CC1=CC[C@@H]1[C@@H]2CC[C@]2(C)C(c3cccnc3)=CC[C@@H]12 [ABIRATERONE]
- IC50 [1]: 800 nM

Compound: c1ccc(-c2ccc(C(c3ccccc3)n3ccnc3)cc2)cc1 (centres undefined) [BIFONAZOLE]
- Ki [3]: 56.5 nM

Compound: Clc1ccc(COC(Cn2ccnc2)c2ccc(Cl)cc2Cl)cc1 (centres undefined) [ECONAZOLE]
- Ki [3]: 325 nM

Compound: Clc1ccc(COC(Cn2ccnc2)c2ccc(Cl)cc2Cl)c(Cl)c1 (centres undefined) [MICONAZOLE]
- Ki [3]: 243 nM

Compound: C[C@]12CC[C@H](O)CC1=CCC1C2CC[C@]2(C)/C(=N/NC(N)=O)CCC12 (some centres undefined) [NRB 03731]
- IC50 [1]: 178 nM

Compound: CCC(=O)O[C@H]1CC[C@H]2[C@@H]3CCC4=CC(=O)CC[C@]4(C)[C@H]3CC[C@]12C [TESTOSTERONE PROPIONATE]
- IC50 [1]: 56 nM

Compound: Clc1ccc(C(Cn2ccnc2)OCc2ccsc2Cl)c(Cl)c1 (centres undefined) [TIOCONAZOLE]
- Ki [3]: 505 nM
